This is an account of results in ChEMBL document CHEMBL3351585, “Design, synthesis and biological evaluation of novel peptides with anti-cancer and drug resistance-reversing activities” (Eur J Med Chem, 2015).

Calls of active or inactive are those of the source. No cut-off for these calls is given here.

The nature of data set [1]: Anticancer activity against human MCF7/ADR cells after 48 hrs by MTT assay. The conditions noted are these: NCI/ADR-RES. In kind it is functional, cell-based. Put shortly:
(§1)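 Cells grown in RPMI1640 with 10% heat-inactivated FBS and 1% penicillin-streptomycin at 37 °C, 5% CO2. Log-phase cells were seeded at 5 × 10^3/well 24 h before treatment, exposed to a range of peptide concentrations for 48 h, then given MTT for 4 h. Formazan was dissolved in DMSO and A490 read. Survival was computed relative to untreated wells, and IC50 taken from the survival curve.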
Background: Formazan colour is commonly taken as a measure of viable cells.

Data set [2] can be described thus: Anticancer activity against human K562/ADR cells after 48 hrs by MTT assay. In kind it is functional, cell-based. Put shortly: as §1
A short description of data set [3]: Cytotoxicity against human GES-1 cells after 48 hrs by MTT assay. In kind it is cell-based. The conditions noted are these: GES1, 48 h. Put shortly:
as §1

The subject of a further data set is K562. In words: Anticancer activity against human K562 cells after 48 hrs by MTT assay. In kind it is functional, cell-based. Conditions: K562, 48 h. Put shortly: as §1
For data set [4], the system named is MCF7. In words: Anticancer activity against human MCF7 cells after 48 hrs by MTT assay. The class given is functional, cell-based. Conditions: MCF7, 48 h. Put shortly:
as §1

For data set [5], the system named is MCF7. Put plainly: Induction of cytochrome c release in extracellular region of human MCF7 cells incubated for 2 hrs by ELISA method (reference value: 15.7 +/- 0.77 ng). The class given is functional. On the technique in general: ELISA stands for enzyme-linked immunosorbent assay.
The subject of data set [6] is MCF7. Put plainly: Induction of cytochrome c release in mitochondria of human MCF7 cells incubated for 2 hrs by ELISA method (reference value: 347.8 +/- 14.5 ng). In kind it is functional.
In data set [7] the test system is MCF7. In words: Induction of cytochrome c release in cytoplasm of human MCF7 cells incubated for 2 hrs by ELISA method (reference value: 44.1 +/- 2.7 ng). The class given is functional.
For data set [8], the system named is MCF7. Put plainly: Induction of cytochrome c release in human MCF7 cells incubated for 2 hrs by ELISA method (reference value: 364.2 +/- 20.5 ng). In kind it is functional.
Data set [9] can be described thus: Retention time of the compound by UPLC method. In kind it is physicochemical.
Data set [10] in a line: Toxicity in rabbit erythrocytes assessed as induction of hemolysis at 160 uM incubated for 1 hr by microplate reader assay. In kind it is cell-based, Oryctolagus cuniculus. Conditions: erythrocyte. Put shortly: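 Rabbit red blood cells in PBS were mixed 1:1 by volume with peptide solution and incubated 1 h at 37 °C, then spun at 1000 g for 5 min. Hemoglobin in the supernatant was read at 540 nm. PBS defined 0% hemolysis and 0.1% Triton X-100 defined 100%.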

The test system of data set [11] is MCF7. In words: Induction of cell membrane alteration in human MCF7 cells at 20 uM incubated for 30 mins by acridine orange/ethidium bromide double staining method. In kind it is functional, cell-based. Put shortly:
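MCF-7 cells were plated at 1 × 10^5/well and grown 24 h, then given peptide for 30 min. Cells were washed twice with PBS and stained 10 min in the dark with cold PBS containing acridine orange and ethidium bromide. Excess dye was washed off, then cells were imaged by fluorescence microscopy. Red EB staining marks membrane-compromised cells.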

A short description of data set [12]: Increase in adriamycin uptake in human K562/ADR cells at 5 uM after 2.5 hrs by fluorescence microscopy. The class given is ADME, cell-based. The procedure, abridged: (§2)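 2 × 10^5 MCF-7/ADM or K562/ADM cells were co-incubated 2.5 h with ADM plus peptide, or with verapamil as comparator. Cells were washed with cold PBS and ADM fluorescence was imaged by fluorescence microscopy.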

In the next data set the test system is NCI/ADR-RES. Put plainly: Potentiation of adriamycin-induced cytotoxicity against human MCF7/ADR cells at 5 uM after 48 hrs by MTT assay. In kind it is functional, cell-based. Put shortly: (§3)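 ADM-resistant MCF-7/ADM or K562/ADM cells, grown in RPMI1640 with 10% FBS at 37 °C and 5% CO2, were seeded at 1 × 10^4 per well and held 24 h. Fixed peptide was added, followed by graded ADM concentrations, for 48 h. MTT was then given for 4 h at 37 °C, formazan dissolved in DMSO and absorbance read at 570 nm. Verapamil served as positive control.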

For data set [13], the system named is MCF7. In words: Induction of cytochrome c release in human MCF7 cells at 20 uM incubated for 2 hrs by ELISA method (reference value: 364.2 +/- 20.5 ng). In kind it is functional.
The subject of another data set is K562/Adr. In words: Potentiation of adriamycin-induced cytotoxicity against human K562/ADR cells at 5 uM after 48 hrs by MTT assay. In kind it is functional, cell-based. Put shortly:
as §3

Data set [14] is described as follows: Increase in adriamycin uptake in human K562/ADR cells at 5 uM after 2.5 hrs by fluorescence spectrophotometry. In kind it is ADME, cell-based. Put shortly: (§4)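 2 × 10^5 MCF-7/ADM or K562/ADM cells were co-incubated 2.5 h with ADM plus peptide, or with verapamil as comparator. After washing in cold PBS, cells were lysed in 0.75 M HCl/0.2% Triton X-100 in isopropanol. Lysate ADM fluorescence was measured by spectrofluorometry at ex 460/em 610 nm.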

The test system of data set [15] is MCF7. In words: Induction of cytochrome c release in human MCF7 cells at 5 to 20 uM incubated for 2 hrs by ELISA method.
A short description of data set [16]: Increase in adriamycin uptake in human MCF7/ADR cells at 5 uM after 2.5 hrs by fluorescence microscopy. In kind it is ADME, cell-based. The conditions noted are these: nci/adr-res. Put shortly: as §2
In data set [17] the test system is MCF7. Put plainly: Antimigratory activity in human MCF7 cells assessed as inhibition of cell migration at 5 uM incubated for 48 hrs by transwell migration assay. In kind it is functional, cell-based. Put shortly:
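Transwell chambers with a porous membrane separating upper and lower compartments. 4 × 10^4 MCF-7 cells were placed in the upper chamber in peptide-containing medium and incubated 48 h. Cells that reached the lower membrane surface were counted.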

In data set [18] the test system is MCF7. Put plainly: Induction of cytochrome c release in cytoplasm of human MCF7 cells at 20 uM incubated for 2 hrs by ELISA method (reference value: 44.1 +/- 2.7 ng). The class given is functional.
The subject of data set [19] is MCF7. Put plainly: Antimigratory activity in human MCF7 cells assessed as inhibition of cell migration at 5 uM incubated for 48 hrs by wound healing assay. The class given is functional, cell-based. The procedure, abridged:
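MCF-7 cells were seeded at 2 × 10^5/well and grown 24 h to 90% confluence. A cell-free gap was scratched, and cells migrated in serum-free medium with peptide for 48 h. Wound closure was photographed at 0 h and 48 h.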

A short description of data set [20]: Drug uptake in cytosol of human MCF7 cells at 20 uM incubated for 5 mins or 30 mins by fluorescein isothiocyanate labeling based fluorescence microscopy. In kind it is ADME, cell-based. The procedure, abridged:
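MCF-7 cells were plated at 1 × 10^5/well and grown 24 h, then exposed to FITC-labeled peptides for 5 min or 30 min. Cells were washed three times with cold PBS, and intracellular fluorescence was imaged by fluorescence microscopy.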

For data set [21], the system named is MCF7. Put plainly: Induction of cytochrome c release in extracellular region of human MCF7 cells at 20 uM incubated for 2 hrs by ELISA method (reference value: 15.7 +/- 0.77 ng). In kind it is functional.
The test system of data set [22] is MCF7. In words: Induction of cell membrane morphology changes in human MCF7 cells at 20 uM incubated for 30 mins by scanning electron microscopy. In kind it is functional, cell-based. Put shortly: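 MCF-7 cells were grown 24 h on coverslips at 1 × 10^5/well and exposed to peptide for 30 min. Cells were gently PBS-washed, fixed in 2.5% glutaraldehyde, and examined by scanning electron microscopy.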

Data set [23] can be described thus: Increase in adriamycin uptake in human MCF7/ADR cells at 5 uM after 2.5 hrs by fluorescence spectrophotometry. The class given is ADME, cell-based. Conditions: nci/adr-res. The procedure, abridged: as §4
The test system of data set [24] is MCF7. In words: Induction of mitochondrial membrane potential depolarization in human MCF7 cells at 20 uM incubated for 2 hrs by JC1 staining. In kind it is functional, cell-based. The procedure, abridged:
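MCF-7 cells were plated at 1 × 10^5/well, grown 24 h, and treated with peptide for 2 h. Mitochondrial membrane potential was assessed with a JC-1 kit by imaging red and green fluorescence.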

In data set [25] the test system is MCF7. In words: Induction of cytochrome c release in mitochondria of human MCF7 cells at 20 uM incubated for 2 hrs by ELISA method (reference value: 347.8 +/- 14.5 ng). In kind it is functional.

The IC50 is the point on the concentration scale where inhibition reaches its midpoint. Read a high IC50 as weaker potency in that assay.

In the case of `COc1cccc2c1C(=O)c1c(O)c3c(c(O)c1C2=O)C[C@@](O)(C(=O)CO)C[C@@H]3O[C@H]1C[C@H](N)[C@H](O)[C@H](C)O1` [DOXORUBICIN], the IC50 turned out to be 52.5 µM in data set [1]; 67.6 µM in data set [2]; 0.53 µM in data set [3]; 0.45 µM with K562; 0.36 µM in the data set with MCF7 [4].
On to `O=c1[nH]cc(F)c(=O)[nH]1` [FLUOROURACIL], for which the Activity turned out to be 15.7 ng with MCF7 [5], 319.2 ng in the data set on MCF7 [6], 49.6 ng with MCF7 [7] and 357 ng with MCF7 [8]. Further, the IC50 in data set [3] stood at 30.9 µM; in the data set on K562 it was 31.6 µM; in the data set with MCF7 [4], 26.9 µM.
For H-VKRFKKFFRKLKKAV-NH2, the concentration for half-maximal inhibition (IC50) in data set [3] was 87.1 µM; in the data set with K562, 8.6 µM; with MCF7 [4], 8.9 µM. The Retention_time in data set [9] is given as 3.48 min. Besides, in [10], the Activity result is given as “Non-toxic”.
In the same order, the values of H-VKRFKKFFRKLKKDV-NH2 are 120 µM, 44.7 µM, 19.9 µM, 3.38 min and “Non-toxic”.
For H-VKRFKKFFRKLKKEV-NH2 the same measures were 104 µM, 36.6 µM, 38.9 µM, 3.41 min and “Non-toxic”.
In the same order, the values of H-VKRFKKFFRKLKKFV-NH2 are 52.5 µM, 3.7 µM, 1.3 µM, 3.74 min and “Non-toxic”.
Consider H-VKRFKKFFRKLKKGV-NH2, for which the figures for the IC50 (in [3]; in the data set on K562; with MCF7 [4]) were 107 µM, 14.8 µM and 15.8 µM, respectively. In data set [9], this compound yielded a Retention_time of 3.25 min. Also, the Activity result in [10] is recorded as “Non-toxic”.
For H-VKRFKKFFRKLKKHV-NH2 the same measures were 105 µM, 10.5 µM, 5 µM, 3.28 min and “Non-toxic”.
In the case of H-VKRFKKFFRKLKKQV-NH2, the results for the IC50 (in [3]; in the data set with K562; with MCF7 [4]) were 102 µM, 16.2 µM and 14.5 µM, respectively. In data set [9], this compound came in with a Retention_time of 3.31 min. For the same compound, in [10], the Activity result was “Non-toxic”.
In the same order, the values of H-VKRFKKFFRKLKKRV-NH2 are 93.3 µM, 8.7 µM, 5.5 µM, 3.13 min and “Non-toxic”.
With H-VKRFKKFFRKLKKSV-NH2, the outcome in the data set with MCF7 [11], with NCI/ADR-RES, with K562/Adr, in the data set with MCF7 [22] and with MCF7 [24] was Active. Further, the Activity result in data set [12] was “Active”; in the data set with MCF7 [13] it was 353.4 ng; in data set [14] it was “Active”; in the data set on MCF7 [15], “Dose-dependent effect”; in [16] it was “Active”; in the data set on MCF7 [18], 60.3 ng. In addition, the Activity with MCF7 [21] is 14.7 ng; in data set [23], “Active”; in data set [10], “Non-toxic”; in the data set on MCF7 [25] it was 301.4 ng. Further, the IC50 in data set [1] was determined as 24.1 µM; in data set [2], 31.6 µM; in data set [3], 102 µM; in the data set with K562, 26.9 µM; in the data set with MCF7 [4] it was 21.9 µM. Besides, the inhibition result with MCF7 [17] and in the data set with MCF7 [19] was “Active” in each case. Further, the Drug uptake entry in data set [20] is given as “Active”. This compound also registered a Retention_time in data set [9] of 3.38 min.
As to H-VKRFKKFFRKLKKTV-NH2, the figures for the 50% inhibitory concentration (IC50) (in [3]; with K562; in the data set on MCF7 [4]) were 110 µM, 17 µM and 19.1 µM, respectively. In data set [9], this compound returned a Retention_time of 3.44 min. In data set [10], the Activity entry is on record as “Non-toxic”.
For H-VKRFKKFFRKLKKVV-NH2 the same measures were 64.6 µM, 5 µM, 4.9 µM, 3.69 min and “Non-toxic”.
